Among the data in ChEMBL document CHEMBL4138056, “T- and B-cell immunosuppressive activity of novel α-santonin analogs with humoral and cellular immune response in Balb/c mice” (Medchemcomm, 2017) are inhibition and Activity values, retold here.

Series [1] deals with B-cell line. The series can be described thus: Immunosuppressive activity in Balb/c mouse B cells assessed as inhibition of LPS-induced cell proliferation at 100 uM after 48 hrs by MTT assay relative to control. Type of series: functional. In short, it runs like this:
(§1)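 Balb/c spleen single-cell suspension, RBCs lysed with tris-ammonium chloride, viability by trypan blue; 1×10^6 cells/mL stimulated with LPS (10 μg/mL) for B cells, test agent 1, 10 or 100 μM, 48 h at 37 °C, 5% CO2. MTT 4 h, DMSO solubilization, OD 540 nm; % change vs mitogen control; triplicate, three separate experiments.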

For series [2], the system named is B-cell line. In words: Immunosuppressive activity in Balb/c mouse B cells assessed as inhibition of LPS-induced cell proliferation at 10 uM after 48 hrs by MTT assay relative to control. In kind it is functional. In short, it runs like this: as §1
On the technique in general: Tetrazolium dyes change colour on reduction, which living cells bring about.

Series [3] deals with B-cell line. In words: Immunosuppressive activity in Balb/c mouse B cells assessed as inhibition of LPS-induced cell proliferation at 1 uM after 48 hrs by MTT assay relative to control. Type of series: functional. In short, it runs like this:
as §1

Series [4] concerns Murine T-cell line. The series can be described thus: Cytotoxicity against Balb/c mouse T cells assessed as decrease in cell survival at 100 uM by MTT assay. In kind it is cell-based. A digest of the protocol:
(§2)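 Balb/c splenocytes (RBC lysed with tris-ammonium chloride, trypan blue viability) seeded at 1×10^6 cells/mL with Con A or LPS (10 μg/mL each) and test agent at 1, 10 or 100 μM for 48 h at 37 °C, 5% CO2; MTT added for 4 h, formazan dissolved in DMSO, OD 540 nm. Cytotoxicity scored +/−; triplicate, three separate experiments.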

The test system of series [5] is Murine T-cell line. The series can be described thus: Cytotoxicity against Balb/c mouse T cells assessed as decrease in cell survival at 10 uM by MTT assay. Type of series: cell-based. In short, it runs like this:
as §2

Series [6] deals with Murine T-cell line. In words: Cytotoxicity against Balb/c mouse T cells assessed as decrease in cell survival at 1 uM by MTT assay. Type of series: cell-based. In short, it runs like this:
as §2

Series [7] concerns B-cell line. In words: Cytotoxicity against Balb/c mouse B cells assessed as decrease cell survival at 100 uM by MTT assay. Type of series: cell-based. A digest of the protocol:
as §2

Series [8] deals with B-cell line. In words: Cytotoxicity against Balb/c mouse B cells assessed as decrease cell survival at 10 uM by MTT assay. In kind it is cell-based. In short, it runs like this: as §2
The subject of series [9] is B-cell line. In words: Cytotoxicity against Balb/c mouse B cells assessed as decrease cell survival at 1 uM by MTT assay. In kind it is cell-based. In short, it runs like this: as §2
Series [10] has as its system Murine T-cell line. The series can be described thus: Immunosuppressive activity in Balb/c mouse T cells assessed as inhibition of ConA-induced cell proliferation at 1 uM after 48 hrs by MTT assay relative to control.
Series [11] has as its system Murine T-cell line. The series can be described thus: Immunosuppressive activity in Balb/c mouse T cells assessed as inhibition of ConA-induced cell proliferation at 10 uM after 48 hrs by MTT assay relative to control.
The test system of series [12] is Murine T-cell line. The series can be described thus: Immunosuppressive activity in Balb/c mouse T cells assessed as inhibition of ConA-induced cell proliferation at 100 uM after 48 hrs by MTT assay relative to control.

As to `CC(=O)Oc1cc(C)c2c(c1C)[C@@H]1OC(=O)[C@@H](C)[C@@H]1CC2`, the figures for the inhibition at 100 µM with B-cell line [1] and with Murine T-cell line [12] were 68% and 63%, respectively. Moreover, the inhibition at 10 µM in the series on B-cell line [2] was determined as 44.3%; in the series with Murine T-cell line [11], 45.2%. Further, the inhibition at 1 µM in the series with B-cell line [3] turned out to be 51.8%; in the series on Murine T-cell line [10] it was 39.7%. Moreover, the Activity result is on record as “Toxic” in the series on Murine T-cell line [4]; “Non-Toxic” with Murine T-cell line [5]; “Non-Toxic” in the series with Murine T-cell line [6]; “Toxic” in the series with B-cell line [7]; “Non-Toxic” with B-cell line [8]; “Non-Toxic” in the series on B-cell line [9].

As for `CCC(=O)Oc1cc(C)c2c(c1C)[C@@H]1OC(=O)[C@@H](C)[C@@H]1CC2`, the inhibition at 100 µM in the series on B-cell line [1] came out at 69%; in the series on Murine T-cell line [12], 41%. For the same compound, the inhibition at 10 µM stood at 43% in the series with B-cell line [2] and 33% in the series on Murine T-cell line [11]. Moreover, the results for the inhibition at 1 µM with B-cell line [3] and in the series with Murine T-cell line [10] were 20% and 11.7%, respectively. The Activity result with Murine T-cell line [4], with Murine T-cell line [5], in the series with Murine T-cell line [6], in the series with B-cell line [7], in the series on B-cell line [8] and with B-cell line [9] was “Toxic” each time.

On to `Cc1cc(OC(=O)CCC(=O)O)c(C)c2c1CC[C@H]1[C@H](C)C(=O)O[C@@H]21`, for which the figures for the inhibition at 100 µM in the series on B-cell line [1] and with Murine T-cell line [12] were 5.2% and 61.7%, respectively. In addition, the inhibition at 10 µM is 42.7% with B-cell line [2] and 53.4% in the series with Murine T-cell line [11]. Moreover, the inhibition at 1 µM worked out at 33.3% with B-cell line [3] and 29.4% in the series on Murine T-cell line [10]. Also, the Activity entry in the series with Murine T-cell line [4] is listed as “Toxic”; in the series on Murine T-cell line [5] it was “Toxic”; in the series with Murine T-cell line [6], “Non-Toxic”; in the series on B-cell line [7], “Toxic”; with B-cell line [8], “Toxic”; with B-cell line [9], “Non-Toxic”.

On to `Cc1cc(OC(=O)CCC(=O)Nc2ccccc2Cl)c(C)c2c1CC[C@H]1[C@H](C)C(=O)O[C@@H]21`, for which the inhibition at 100 µM with B-cell line [1] was determined as 69%; in the series with Murine T-cell line [12], 56%. Moreover, the inhibition at 10 µM amounted to 51% with B-cell line [2] and 45% with Murine T-cell line [11]. The inhibition at 1 µM is 27.7% in the series with B-cell line [3] and 13% with Murine T-cell line [10]. Also, the Activity result in the series on Murine T-cell line [4], in the series with Murine T-cell line [5], with Murine T-cell line [6], in the series on B-cell line [7], with B-cell line [8] and in the series on B-cell line [9] was “Non-Toxic” each time.

As for `CCCC(=O)Oc1cc(C)c2c(c1C)[C@@H]1OC(=O)[C@@H](C)[C@@H]1CC2`, the results for the inhibition at 100 µM in the series with B-cell line [1] and with Murine T-cell line [12] were 69.8% and 71.9%, respectively. For the same compound, the inhibition at 10 µM with B-cell line [2] amounted to 35.4%; in the series on Murine T-cell line [11], 38%. The inhibition at 1 µM with B-cell line [3] was 12.5%; in the series on Murine T-cell line [10] it was 28.5%. For the same compound, the Activity result in the series on Murine T-cell line [4], in the series with Murine T-cell line [5], in the series with Murine T-cell line [6], in the series with B-cell line [7], with B-cell line [8] and in the series on B-cell line [9] was “Non-Toxic” throughout.

In the case of `Cc1cc(OC(=O)CCC(=O)Nc2ccccc2F)c(C)c2c1CC[C@H]1[C@H](C)C(=O)O[C@@H]21`, the figures for the inhibition at 100 µM in the series on B-cell line [1] and with Murine T-cell line [12] were 77.9% and 66.7%, respectively. The inhibition at 10 µM in the series on B-cell line [2] worked out at 44%; with Murine T-cell line [11], 41.7%. The figures for the inhibition at 1 µM with B-cell line [3] and with Murine T-cell line [10] were 21% and 16.7%, respectively. Besides, the Activity entry in the series with Murine T-cell line [4], in the series on Murine T-cell line [5], with Murine T-cell line [6], with B-cell line [7], with B-cell line [8] and in the series on B-cell line [9] was “Non-Toxic” each time.

In general, inhibition refers to the change of the read-out against control, counted positive when it falls.
